Cav3 T inh = Cav3.2 calcium influx blockers – cell-based, Fluo-4 calcium fluorescence, FDSS, MLSMR library, primary screen; B-score at 10 µM; Cav3.2-expressing cells; stronger effect = lower value; AID 449739, 2010; actives 4% (n = 100,000);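 active means single-dose well whose peak fluorescence ratio is a statistical outlier from its plate by either plate-standardised score or position-corrected B-score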
Target sequence (O95180 whole entry, looked up): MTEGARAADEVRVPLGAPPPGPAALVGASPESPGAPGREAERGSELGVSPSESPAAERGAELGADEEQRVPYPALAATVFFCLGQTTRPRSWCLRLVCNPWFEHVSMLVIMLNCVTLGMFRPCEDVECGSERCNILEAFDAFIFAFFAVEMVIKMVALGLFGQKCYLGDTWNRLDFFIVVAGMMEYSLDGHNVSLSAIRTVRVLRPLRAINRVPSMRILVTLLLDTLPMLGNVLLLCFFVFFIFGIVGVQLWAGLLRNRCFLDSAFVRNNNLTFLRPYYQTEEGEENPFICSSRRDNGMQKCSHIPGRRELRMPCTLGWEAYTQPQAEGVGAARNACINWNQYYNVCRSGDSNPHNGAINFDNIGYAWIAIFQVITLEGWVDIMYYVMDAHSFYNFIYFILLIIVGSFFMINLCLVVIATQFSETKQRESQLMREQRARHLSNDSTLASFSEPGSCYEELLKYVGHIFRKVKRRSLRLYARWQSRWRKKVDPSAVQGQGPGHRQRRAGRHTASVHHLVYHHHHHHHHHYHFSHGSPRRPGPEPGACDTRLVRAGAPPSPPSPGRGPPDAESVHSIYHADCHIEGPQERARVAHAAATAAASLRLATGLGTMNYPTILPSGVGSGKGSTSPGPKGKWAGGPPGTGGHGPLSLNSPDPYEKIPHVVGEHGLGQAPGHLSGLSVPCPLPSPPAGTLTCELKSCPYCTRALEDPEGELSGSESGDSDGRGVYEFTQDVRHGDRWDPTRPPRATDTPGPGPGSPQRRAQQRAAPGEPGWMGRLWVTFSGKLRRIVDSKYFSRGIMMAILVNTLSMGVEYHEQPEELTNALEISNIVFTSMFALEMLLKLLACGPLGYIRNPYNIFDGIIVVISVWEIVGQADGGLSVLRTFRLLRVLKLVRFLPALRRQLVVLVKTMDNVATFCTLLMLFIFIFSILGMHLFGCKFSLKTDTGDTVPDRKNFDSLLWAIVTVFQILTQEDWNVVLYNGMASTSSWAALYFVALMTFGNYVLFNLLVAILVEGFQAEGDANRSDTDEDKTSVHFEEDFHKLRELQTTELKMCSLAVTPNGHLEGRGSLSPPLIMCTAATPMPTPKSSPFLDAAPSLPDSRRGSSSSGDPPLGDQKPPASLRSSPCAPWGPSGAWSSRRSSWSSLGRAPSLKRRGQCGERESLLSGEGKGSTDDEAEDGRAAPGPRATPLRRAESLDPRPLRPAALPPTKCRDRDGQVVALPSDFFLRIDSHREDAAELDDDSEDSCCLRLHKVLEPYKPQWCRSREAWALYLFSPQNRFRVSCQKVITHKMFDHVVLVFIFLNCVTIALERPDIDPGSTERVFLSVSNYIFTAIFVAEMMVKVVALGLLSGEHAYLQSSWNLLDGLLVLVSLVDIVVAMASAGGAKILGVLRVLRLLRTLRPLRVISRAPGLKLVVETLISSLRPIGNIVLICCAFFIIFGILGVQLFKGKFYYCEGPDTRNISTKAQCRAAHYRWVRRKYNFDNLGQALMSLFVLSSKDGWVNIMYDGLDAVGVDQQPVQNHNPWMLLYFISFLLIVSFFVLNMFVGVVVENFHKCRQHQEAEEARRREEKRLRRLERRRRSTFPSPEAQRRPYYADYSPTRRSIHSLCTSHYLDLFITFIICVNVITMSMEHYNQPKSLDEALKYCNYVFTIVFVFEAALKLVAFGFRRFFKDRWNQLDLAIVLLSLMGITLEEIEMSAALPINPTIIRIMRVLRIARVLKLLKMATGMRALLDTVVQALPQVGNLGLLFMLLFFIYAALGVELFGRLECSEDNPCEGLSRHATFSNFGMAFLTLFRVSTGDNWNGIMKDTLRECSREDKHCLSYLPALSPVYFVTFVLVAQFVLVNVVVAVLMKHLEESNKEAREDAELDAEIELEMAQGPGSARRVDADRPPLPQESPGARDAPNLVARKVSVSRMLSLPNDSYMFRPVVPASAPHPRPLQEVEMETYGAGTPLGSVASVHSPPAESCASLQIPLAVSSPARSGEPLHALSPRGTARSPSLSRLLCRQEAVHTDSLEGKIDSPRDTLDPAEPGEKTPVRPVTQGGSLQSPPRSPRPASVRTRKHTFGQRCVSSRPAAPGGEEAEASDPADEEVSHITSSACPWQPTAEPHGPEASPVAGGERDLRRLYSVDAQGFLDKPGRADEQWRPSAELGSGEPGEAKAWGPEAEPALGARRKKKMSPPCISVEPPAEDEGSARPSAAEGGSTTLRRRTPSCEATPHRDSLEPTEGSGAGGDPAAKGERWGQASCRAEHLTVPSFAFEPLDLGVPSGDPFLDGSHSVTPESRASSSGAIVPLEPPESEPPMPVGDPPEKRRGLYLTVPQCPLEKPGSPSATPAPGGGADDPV
PostGolgi yeast = phenotypic screen on post-Golgi transport, primary screen | post-Golgi transport phenotypic cell assay | inhibition, % at 10 µM | actives 0.9% (n = 98,000);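 further: yeast cells grown in 1536-well plates; yeast grown about 18 h at 30C before absorbance read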
E coli WT exp = growth inhibitors of wild-type E. coli, primary screen, strain BW25113, expanded library, OD600; growth inhibition, % at 100 µM; OD600 absorbance; actives 0.15% (n = 98,000);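 active means growth inhibition above about 50% at one test dose, limit read from the data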;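 further: growth measured after 20 h incubation at 37 °C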
PostGolgi ctrl = growth inhibition of yeast control strain, primary screen, counter-screen for post-Golgi transport modulator project; efflux-deficient yeast background strain, growth absorbance A615, 16 h; inhibition, % at 10 µM; actives 5% (n = 98,000); AID 738, 2007
tolC growth inh = growth inhibitors of E. coli tolC mutant, primary screen, strain BW25113 ΔtolC::kan, 384-well; growth inhibition, % at 10 µM (by protocol); actives 2.2% (n = 65,000); OD615;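 active means growth inhibition at or above a cutoff equal to the mean over every tested compound plus 3 SD, cut at about 60% in these data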;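 further: growth measured after 20 h incubation at 37 °C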
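Signal: optical density read at 615 nm; Assay system: E. coli ΔtolC::kan strain BW25113; Times: 20 h incubation with compound, 37 °C; Dosing: 10 µM final, single dose.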
An asterisk follows results filed as active; . = no result shown. Rows were chosen to be rich in hits. Some 8.4% of all compounds tested hit in one or more screens of this group. Unless noted, no stated cut-off is given here; in the data, active means inhibition above about 30%; inactive means the rest.

SMILES	Cav3 T inh	PostGolgi yeast	E coli WT exp	PostGolgi ctrl	tolC growth inh
Cc1csc(SCC(=O)NC(=O)NCc2ccccc2)n1	-1.5	6	6	42*	0
Cc1cc(N(CCO)CCO)nc(-n2nc(C)cc2C)n1	0.059	10	-2	10	.
CCS(=O)(=O)N1CCC(C(=O)c2ccc(Cl)cc2)CC1	0.78	.	.	.	.
O=C(Nc1ccccc1)N(C1=NCCC1)c1ccc(OC(F)F)cc1	0.029	3	-5	24	42
COCCCN1C(=O)c2[nH]nc(-c3ccccc3O)c2C1c1cccc(Cl)c1 (configuration not stated)	-6.4*	-3	-2	5	52
COc1ccc(C2/C=C\CN(C(=O)NC(C)C)CC(=O)N2Cc2ccc(F)cc2)cc1 (configuration not stated)	0.72	.	.	.	.
NC(=O)c1ccsc1NC(=O)c1ccc(S(=O)(=O)N2CCCCC2)cc1	.	-4	-8	51*	32
COc1ccc(/C=C\C(=O)CC(O)(c2ccccc2)C(F)(F)F)cc1 (configuration not stated)	-2.4	-4	7	38*	.
CCCS(=O)(=O)N1CCCC(C(=O)NCCCN(CC)c2cccc(C)c2)C1 (configuration not stated)	0.4	13	-5	31*	-9
CC(C)(C)c1ccc(C(=O)CC(=O)c2cc(Cl)ccc2O)cc1	-1.1	2	2	28	.
N#C/C(=C\C1CC=CCC1)c1nc2ccccc2[nH]1 (configuration not stated)	-1.4	-6	-7	9	64*
COc1ccc(NC(=O)CN2CCN(Cc3ccc4c(c3)OCO4)CC2)cc1OC	0.94	10	7	1	.
O=C(/C=C/c1ccccc1)NC(NC(=S)Nc1cccc(Cl)c1)C(Cl)(Cl)Cl (configuration not stated)	-1.6	2	-5	11	.
CC(C)(C)C(=O)NC(NC(=S)Nc1sc2c(c1C#N)CCCC2)C(Cl)(Cl)Cl (configuration not stated)	-1.5	-3	-6	15	.
O=C(CCNc1ccc(F)c(Cl)c1)c1ccco1	-1.6	-8	19	0	8
CCC(C)CCCCCCCCCCC(=O)O (configuration not stated)	-0.0047	.	.	.	.
COc1ccccc1OCC(=O)c1[nH]c(C)c(C(C)=O)c1C	-0.56	2	0	2	0
NCCCCCNC(=O)/C=N\O	-0.039	7	-2	4	-17
Cc1ccc(C)c(NS(=O)(=O)c2cc(C(=O)Nc3ccccc3-c3ccccc3)ccc2Cl)c1	-3.7	-4	-18	13	.
O=C(NCc1cccc(Cl)c1)c1cnn2c1NC(c1ccco1)CC2C(F)(F)F (configuration not stated)	-1.3	-3	-1	16	.
O=C(NC1CCCCCCC1)c1ccccc1O	.	6	12	8	83*
COc1ccc(-c2cn(-c3ccc(C)cc3)c(=O)n2CC(=O)Nc2cccc(F)c2)cc1	-5*	8	-8	16	.
O=C(COC(=O)c1cccc(S(=O)(=O)N2CCc3ccccc32)c1)NC1CCS(=O)(=O)C1 (configuration not stated)	-0.075	-3	2	3	-10
CC(C)n1c(C(=O)OCC(=O)NCc2ccc3c(c2)OCO3)cc2sccc21	-3.3*	0	-21	37*	58
Cn1c(=O)c2c(nc(NCc3ccccc3)n2Cc2ccc(F)cc2)n(C)c1=O	-6.8*	-2	4	39*	8
SMILES	Cav3 T inh	PostGolgi yeast	E coli WT exp	PostGolgi ctrl	tolC growth inh
O=C(CN(C(=O)CSc1nc2ccccc2o1)c1cccc(F)c1)NC1CCCCC1	-5.6*	2	4	7	.
COc1cnn(-c2ccccc2)c(=O)c1SCc1ccc(Cl)c(Cl)c1	-4.5	2	-15	60*	.
Cc1ccccc1N1C(=O)C(Cl)=C(N2CCN(c3ccccc3)CC2)C1=O	-0.72	-1	-14	38*	27
CCOC(=O)N1CCN(c2nc(-c3ccc(OC)cc3)no2)CC1	0.14	-2	-5	14	-8
COc1cc(-c2nnc3sc(-c4ccco4)nn23)cc(OC)c1OC	-1.7	-2	-4	11	-1
O=C(CNCCC1=CCCCC1)Nc1ccccc1N1CCCCC1	-2.6	2	10	27	100*
OCCNCCCOc1ccc(Cl)cc1Br	0.84	7	17	-1	.
Cc1ccc(C(=O)NC(=S)Nc2ccc(Oc3ccc(Cl)cc3)cc2)cc1	-0.99	0	-20	5	.
CC(C)C[C@H](NC(=O)OC(C)(C)C)c1nnc(SCc2ccccc2)o1	-4.8*	-3	-14	0	.
COCCNC(=O)c1c(CSc2ccc(Cl)cc2)noc1C(=O)NCc1ccccc1	-0.29	.	.	.	.
O=C(C1CC1)N1CCc2cc(Br)cc(S(=O)(=O)N3CCCCCC3)c21	-3.5	-1	-2	41*	27
CCOC(=O)c1sc(NC(=O)C2CCCO2)c(C(=O)OC)c1C (configuration not stated)	.	.	.	.	-12
COc1cccc(C2CC(c3ccccc3Cl)n3ncnc3N2)c1 (configuration not stated)	-0.6	-2	12	-6	41
O=C(CSc1c[nH]c2ccccc12)N1CCCc2ccccc21	-4.5	5	4	31*	.
CCOC(=O)c1cnc(-n2nc(C)cc2C)nc1NC(C)c1ccccc1 (configuration not stated)	-8.8*	8	-6	44*	100*
CN1CCN(c2ccc(NC(=O)c3cccc(OCc4ccccc4)c3)cc2)CC1	.	0	-8	39*	8
O=Cc1cc2ccccc2nc1SCc1ccc(Cl)c(Cl)c1	-1.5	-5	-10	38*	.
CCc1ccc(NSc2ccccc2[N+](=O)[O-])cc1	-0.89	-5	5	25	.
Cc1sc2nc(C(C)C)nc(SCC(=O)NCc3ccco3)c2c1C	-0.014	4	-5	40*	30
CC(=O)Nc1sc2c(c1C(c1ccccc1)N1CCOCC1)CCCC2 (configuration not stated)	-6.3*	9	-4	25	.
CCCCOc1nc2ccccc2nc1C(C#N)C(=O)NC1CCCCC1 (configuration not stated)	.	4	-13	-5	0
CCOC(=O)c1c(C)oc2ccc(NS(=O)(=O)c3ccc4c5c(cccc35)C(=O)N4)cc12	-1.5	7	0	9	68*
CN(C)c1ccc(-c2cc([C@H]3[C@@H]4C=CCC[C@@]4(C)C(=O)N3Cc3ccccc3)ccc2F)cc1	0.0068	.	.	.	.
